Test results: ChEMBL document CHEMBL3272207, “Structure-activity relationship in cinnamamides. 2. Synthesis and pharmacological evaluation of some (E)- and (Z)-N-alkyl-alpha, beta-dimethylcinnamamides substituted on the phenyl group” (J Med Chem, 1977)
Active and inactive are the calls of the source. The calls are words filed in the database; no cut-off is given here.

Tests used:
[1] = Toxicity in po dosed albino Icem-CET (SPF Caw) mouse assessed as mortality measured after 24 to 72 hrs; format: organism-based; details: in vivo
Mus musculus [2] = test: Behavioral toxicity in po dosed albino Icem-CET (SPF Caw) mouse assessed as positional passivity by Irwin's test; format: organism-based; details: in vivo
Mus musculus [3] = test: Behavioral toxicity in po dosed albino Icem-CET (SPF Caw) mouse assessed as reduction in locomotor activity by Irwin's test; format: organism-based; details: in vivo
Mus musculus [4] = test: Behavioral toxicity in po dosed albino Icem-CET (SPF Caw) mouse assessed as tremors by Irwin's test; format: organism-based; details: in vivo
Mus musculus [5] = test: Behavioral toxicity in albino Icem-CET (SPF Caw) mouse assessed as clonic type convulsion at 25 to 800 mg/kg, po by Irwin's test; format: organism-based; set-up: dose 25-800 mg/kg, route oral; details: in vivo
Mus musculus [6] = test: Anticonvulsant activity in albino Icem-CET (SPF Caw) mouse assessed as inhibition of pentylenetetrazole-induced maximal extensor seizures at 100 mg/kg, po administered 30 mins prior challenge; format: functional, organism-based; set-up: dose 100 mg/kg
Procedure, shortened: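 Single-dose screen at 100 mg/kg by gavage in 0.5% Methocel in fasted male Icem-CET (SPF Caw) mice, 17-22 g. Dosing was 30 min before pentylenetetrazole 130 mg/kg ip, and prevention of maximal extensor seizures was scored.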

Mus musculus [7] = test: Behavioral toxicity in albino Icem-CET (SPF Caw) mouse assessed as tremors at 25 to 800 mg/kg, po by Irwin's test; format: organism-based; set-up: dose 25-800 mg/kg, route oral; details: in vivo
[8] = Behavioral toxicity in po dosed albino Icem-CET (SPF Caw) mouse measured up to 7 days by Irwin's test; format: organism-based; details: in vivo
Mus musculus [9] = test: Anticonvulsant activity in po dosed albino Icem-CET (SPF Caw) mouse assessed as inhibition of pentylenetetrazole-induced maximal extensor seizures compound administered 30 mins prior challenge; format: functional
Procedure, shortened: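 Pentylenetetrazole antagonism in male Icem-CET (SPF Caw) mice, 17-22 g, fasted 9 h. Compound in 0.5% Methocel was given by gavage (0.2 ml/10 g) at 4-5 doses, 20 mice per dose, 30 min before pentylenetetrazole 130 mg/kg ip. Prevention of maximal extensor seizures was scored. ED50 was calculated by probit analysis, with fiducial limits at p = 0.05.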

Mus musculus [10] = test: Toxicity in po dosed albino Icem-CET (SPF Caw) mouse assessed as clonic type convulsion by Irwin's test; format: organism-based; details: in vivo
Procedure, shortened: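 Irwin test in fasted (9 h) male Icem-CET (SPF Caw) mice, 17-22 g. Oral gavage of a 0.5% Methocel suspension at screening doses of 25-800 mg/kg. Clonic-type convulsions were scored as the minimum effective dose.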

Mus musculus [11] = test: Behavioral toxicity in albino Icem-CET (SPF Caw) mouse assessed as positional passivity at 25 to 800 mg/kg, po by Irwin's test; format: organism-based; set-up: dose 25-800 mg/kg, route oral; details: in vivo
Mus musculus [12] = test: Toxicity in po dosed albino Icem-CET (SPF Caw) mouse assessed as impairment of pinna by Irwin's test; format: organism-based; details: in vivo
Mus musculus [13] = test: Toxicity in po dosed albino Icem-CET (SPF Caw) mouse assessed as impairment of corneal reflexes by Irwin's test; format: organism-based, Cornea; details: in vivo
Mus musculus [14] = test: Behavioral toxicity in albino Icem-CET (SPF Caw) mouse assessed as tremor at 200 to 800 mg/kg, po measured after 90 mins by Irwin's test; format: organism-based; set-up: dose 200-800 mg/kg, route oral; details: in vivo, 1.5 h
Mus musculus [15] = test: Toxicity in albino Icem-CET (SPF Caw) mouse assessed as clonic type convulsion at 200 to 800 mg/kg, po measured after 90 mins by Irwin's test; format: organism-based; set-up: dose 200-800 mg/kg, route oral; details: in vivo, 1.5 h
Mus musculus [16] = test: Behavioral toxicity in albino Icem-CET (SPF Caw) mouse assessed as positional passivity at 25 to 800 mg/kg, po measured up to 90 mins by Irwin's test; format: organism-based; set-up: dose 25-800 mg/kg, route oral; details: in vivo, 1.5 h
Mus musculus [17] = test: Behavioral toxicity in albino Icem-CET (SPF Caw) mouse assessed as twitches at 200 to 800 mg/kg, po measured after 90 mins by Irwin's test; format: organism-based; set-up: dose 200-800 mg/kg, route oral; details: in vivo, 1.5 h

SMILES | ED50 (Mus musculus [2]) [mg/kg] | ED50 (Mus musculus [3]) [mg/kg] | ED50 (Mus musculus [4]) [mg/kg] | Activity (Mus musculus [6]) | LD50 at 168 h [8] [mg/kg] | further results
C#CCNC(=O)/C(C)=C(\C)c1ccc(Cl)cc1 | 400 | 60 | 200 | – | – | LD50 [1]: 140 mg/kg
C/C(C(=O)NC1CC1)=C(\C)c1ccc(C)cc1 | 500 | 280 | – | inactive | > 800 | Activity (Mus musculus [5]): Non-toxic; Activity (Mus musculus [7]): Non-toxic
C/C(C(=O)NC1CC1)=C(\C)c1ccc(Br)cc1 | 450 | 300 | – | – | 600 | Activity (Mus musculus [5]): Non-toxic; Activity (Mus musculus [7]): Non-toxic
C#CCNC(=O)/C(C)=C(\C)c1ccc(Br)cc1 | 500 | 180 | 150 | – | 300 | ED50 (Mus musculus [9]): 18.4 mg/kg
C=CCNC(=O)/C(C)=C(/C)c1ccc(Cl)cc1 | 280 | 180 | 400 | inactive | 600 | MED (Mus musculus [10]): 400 mg/kg
C/C(C(=O)NC1CC1)=C(\C)c1ccc(Cl)cc1 | – | 170 | 600 | – | 450 | Activity (Mus musculus [5]): Non-toxic; Activity (Mus musculus [11]): Non-toxic
C=CCNC(=O)/C(C)=C(\C)c1ccc(C)cc1 | 170 | 100 | 150 | – | 600 | ED50 (Mus musculus [9]): 78 mg/kg
C#CCNC(=O)/C(C)=C(\C)c1ccc(C)cc1 | 200 | 120 | 150 | – | > 800 | ED50 (Mus musculus [9]): 86.4 mg/kg
C/C(C(=O)NC1CC1)=C(/C)c1ccccc1 | 250 | 100 | 150 | – | 500 | –
C/C(C(=O)NC1CC1)=C(/C)c1ccc(F)cc1 | 200 | 110 | 70 | – | 300 | ED50 (Mus musculus [9]): 25 mg/kg; Activity (Mus musculus [12]): Toxic; Activity (Mus musculus [13]): Toxic
C=CCNC(=O)/C(C)=C(\C)c1ccccc1 | 300 | 130 | 250 | – | 550 | –
C=CCNC(=O)/C(C)=C(/C)c1ccc(C)cc1 | – | 280 | 400 | inactive | > 800 | Activity (Mus musculus [11]): Non-toxic; MED (Mus musculus [10]): 400 mg/kg
C=CCNC(=O)/C(C)=C(\C)c1ccc(Br)cc1 | 500 | 120 | 500 | – | 600 | ED50 (Mus musculus [9]): 33.7 mg/kg
C=CCNC(=O)/C(C)=C(\C)c1ccc(OC)cc1 | 300 | 200 | 300 | inactive | > 800 | –
O=C1NC(=O)C(c2ccccc2)(c2ccccc2)N1 [PHENYTOIN] | – | 150 | 250 | – | – | Activity (Mus musculus [14]): Non-toxic; Activity (Mus musculus [15]): Non-toxic; Activity (Mus musculus [16]): Non-toxic; Activity (Mus musculus [17]): Non-toxic
C=CCNC(=O)/C(C)=C(\C)c1cc(OC)c(OC)c(OC)c1 | 280 | 110 | 190 | inactive | 600 | –
C/C(C(=O)NC1CC1)=C(\C)c1ccccc1 | – | 400 | 300 | inactive | 600 | Activity (Mus musculus [11]): Non-toxic; MED (Mus musculus [10]): 400 mg/kg
